Format in all cases: functional, cell-based
The subject of assay [1] is U-937. Nature of the assay: Induction of myeloid differentiation in human U-937 cells at 50 nM in combination with 20 nM chaetocin measured after 12 hrs by Liu's staining method. Put shortly:
(§1)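 Cells received single epigenetic inhibitors or combinations and were collected by cytospin. After Liu's staining (reagent A 1 min, reagent B 2.5 min), differentiated cells were counted under a light microscope. Mean ± s.e. of three independent experiments.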

Assay [2] deals with KG-1a. Nature of the assay: Cytotoxicity against human KG-1a cells at 20 nM assessed as decrease in cell viability in combination with 50 nM JQ-1 measured after 24 hrs by MTT assay. In general terms: Tetrazolium dyes change colour on reduction, which living cells bring about.
Assay [3] deals with U-937. Nature of the assay: Cytotoxicity against human U-937 cells at 20 nM assessed as decrease in cell viability in combination with 50 nM JQ-1 measured after 24 hrs by MTT assay.
In assay [4] the test system is HL-60. Nature of the assay: Induction of myeloid differentiation in human HL-60 cells at 50 nM in combination with 20 nM chaetocin measured after 12 hrs by Liu's staining method. Put shortly: as §1
Assay [5] relates to KG-1a. Kind of assay: Induction of myeloid differentiation in human KG-1a cells at 50 nM in combination with 20 nM chaetocin measured after 12 hrs by Liu's staining method. Put shortly: as §1
Assay [6] concerns HL-60. Nature of the assay: Cytotoxicity against human HL-60 cells at 20 nM assessed as decrease in cell viability in combination with 50 nM JQ-1 measured after 24 hrs by MTT assay.

Each structure is given as a SMILES string. The source made the active and inactive calls. The rule behind the calls is not given here.

`CN1C(=O)[C@@]23C[C@]4([C@]56C[C@@]78SS[C@@](CO)(C(=O)N7[C@H]5Nc5ccccc56)N(C)C8=O)c5ccccc5N[C@@H]4N2C(=O)[C@]1(CO)SS3.Cc1sc2c(c1C)C(c1ccc(Cl)cc1)=N[C@@H](CC(=O)OC(C)(C)C)c1nnc(C)n1-2`: the result in assay [1], in assay [3], in assay [4] and in assay [5] was inactive. The result in assay [2] and in assay [6] was Active.

Values taken from ChEMBL document CHEMBL5674867, “The SUV39H1 inhibitor chaetocin induces differentiation and shows synergistic cytotoxicity with other epigenetic drugs in acute myeloid leukemia cells” (Blood Cancer J, 2015).
